How the values were obtained:
[1] = test system: synaptic transmission in acute slices of the rat PFC; assay: Extracellular field potential; assay type: cell-based
Procedure, shortened: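 PFC slices from male Sprague Dawley rats aged 5–6 weeks, cut in ice-cold ACSF (pH 7.4, 95% O2/5% CO2). Layer V fEPSPs (prelimbic/infralimbic) evoked by 100 μs pulses every 30 s to layers II–III. Drugs from DMSO, 0.05% final, applied 30–60 min after 30 min baseline. Amplitude as % of last 10 min baseline; 3–14 slices/group; paired t-test.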

male CD‐1 mice = assay: T‐maze continuous alternation task, MK‐801‐induced memory impairment; assay type: in vivo, mouse; settings: for time spent in the T‐maze vs. MK‐801/vehicle‐treated group: P > 0.05
Procedure, shortened: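 Male CD-1 mice (about 28 g) on a reversed light cycle, tested in the dark phase in an enclosed, elevated T-maze under dim light (10 lux). MK-801 s.c. 30 min pre-test; test compound (0.1–75 mg·kg−1 p.o., Natrosol/Tween vehicle) given just after it. 14 trials in 14 min; mice completing <50% excluded. Reversal scaled: saline/vehicle 100%, MK-801/vehicle 0%. Kruskal–Wallis, Dunn's.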

cGMP in the PFC of mice = assay: Determination of cGMP in mouse prefrontal cortex; assay type: in vivo; settings: 30 min after p.o. administration, highest dose tested, P < 0.05
Procedure, shortened: (§1)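 Adult male CD-1 mice, n = 8/group, dosed p.o. with vehicle (0.5% Natrosol, 0.01% Tween-80) or test compound. Killed by focused microwave brain irradiation 30 min later. PFC homogenized and centrifuged in 0.5 N HCl; supernatant assayed by ELISA. Detection limits: cGMP 0.02, cAMP 0.03 pmol·mg−1 tissue. One-way ANOVA, Dunnett's.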

cAMP in the PFC of mice = assay: Determination of cAMP in mouse prefrontal cortex; assay type: in vivo; settings: 30 min after p.o. administration, highest dose tested, P < 0.05
Procedure, shortened: as §1

male Lister‐hooded rats = assay: 5‐choice serial reaction time task; assay type: in vivo, rat
Procedure, shortened: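 Food-restricted rats held at about 85% of free-feeding weight. Trained to criterion: ≥50 correct trials, ≥70% accuracy, ≤20% omissions (SD 0.7 s, ITI 5 s, LH 5 s). Ten challenge sessions with SD cut from 700 to 500 ms. Upper and lower 15% by mean accuracy taken as high/low performers, n = 9. Test compound in saline given i.p. 10 min pre-test. Repeated-measures ANOVA, Dunnett's.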

[2] = high‐performing rats, 3 mg·kg^−1, mean ± SEM
[3] = high‐performing rats, 6 mg·kg^−1, mean ± SEM
[4] = low‐performing rats, 3 mg·kg^−1, mean ± SEM
[5] = low‐performing rats, 6 mg·kg^−1, mean ± SEM

Structure (SMILES): C/C=C(/C)C(=O)O[C@H]1C(C)=C2[C@H]([C@@H]1OC(=O)CCCCCCC)[C@@](C)(OC(C)=O)C[C@H](OC(=O)CCC)[C@@]1(O)[C@H]2OC(=O)[C@@]1(C)O [thapsigargin]
- effect on forskolin‐induced fEPSP amplitude ([1]; forskolin + thapsigargin (PDE1 activated via Ca^2+/calmodulin)): reduced fEPSPs amplitudes

Structure (SMILES): CN1C(=O)c2c(nn(Cc3ccc(-c4cccc(F)n4)cc3)c2Nc2ccccc2)N2C1=N[C@@H]1CCC[C@@H]12 [ITI‐214]
- change in alternation of MK‐801‐treated mice (male CD‐1 mice; ITI‐214 0.1 mg·kg^−1 p.o., MK‐801 0.1 mg·kg^−1 s.c.): 0%
- change in alternation of MK‐801‐treated mice (male CD‐1 mice; ITI‐214 1 mg·kg^−1 p.o., MK‐801 0.1 mg·kg^−1 s.c.): 13%
- effect on alternation performance of MK‐801‐treated mice (male CD‐1 mice; ITI‐214 1 mg·kg^−1 p.o., P < 0.05 vs. MK‐801): statistically significant
- change in alternation of MK‐801‐treated mice (male CD‐1 mice; ITI‐214 3 mg·kg^−1 p.o., MK‐801 0.1 mg·kg^−1 s.c.): 12%
- effect on alternation performance of MK‐801‐treated mice (male CD‐1 mice; ITI‐214 3 mg·kg^−1 p.o., P = 0.059 vs. MK‐801): trend towards a significant effect
- change in alternation of MK‐801‐treated mice (male CD‐1 mice; ITI‐214 10 mg·kg^−1 p.o., MK‐801 0.1 mg·kg^−1 s.c.): 10%
- change in alternation of MK‐801‐treated mice (male CD‐1 mice; ITI‐214 30 mg·kg^−1 p.o., MK‐801 0.1 mg·kg^−1 s.c.): 7%
- change in alternation of MK‐801‐treated mice (male CD‐1 mice; ITI‐214 75 mg·kg^−1 p.o., MK‐801 0.1 mg·kg^−1 s.c.): 2%
- recovery in cognitive performance (male CD‐1 mice; mice, ITI‐214 0.1 mg·kg^−1 p.o., MK‐801 0.1 mg·kg^−1 s.c.): 1%
- recovery in cognitive performance (male CD‐1 mice; mice, ITI‐214 1 mg·kg^−1 p.o., MK‐801 0.1 mg·kg^−1 s.c.): 57%
- recovery in cognitive performance (male CD‐1 mice; mice, ITI‐214 3 mg·kg^−1 p.o., MK‐801 0.1 mg·kg^−1 s.c.): 51%
- recovery in cognitive performance (male CD‐1 mice; mice, ITI‐214 10 mg·kg^−1 p.o., MK‐801 0.1 mg·kg^−1 s.c.): 45%
- recovery in cognitive performance (male CD‐1 mice; mice, ITI‐214 30 mg·kg^−1 p.o., MK‐801 0.1 mg·kg^−1 s.c.): 32%
- recovery in cognitive performance (male CD‐1 mice; mice, ITI‐214 75 mg·kg^−1 p.o., MK‐801 0.1 mg·kg^−1 s.c.): 11%
- time spent in the T‐maze vs. MK‐801/vehicle‐treated group (male CD‐1 mice; mice, ITI‐214 0.1–75 mg·kg^−1 p.o.): did not change
- maximal effect, recovery in the cognitive function (male CD‐1 mice; mice, ITI‐214 p.o., MK‐801 0.1 mg·kg^−1): approximately 57%
- PFC cGMP vs. vehicle (cGMP in the PFC of mice): significant increase
- PFC cAMP vs. vehicle (cAMP in the PFC of mice): significant increase
- effect on fEPSP amplitude, compound alone ([1]; ITI‐214 per se): did not show any effects per se
- effect on forskolin‐induced fEPSP amplitude with activated PDE1 ([1]; forskolin + thapsigargin + ITI‐214): rescued the reduced fEPSPs amplitudes

Structure (SMILES): C=C[C@@]1(C)CC(=O)[C@]2(O)[C@@]3(C)[C@@H](O)CCC(C)(C)[C@@H]3[C@H](O)[C@H](OC(C)=O)[C@@]2(C)O1 [forskolin]
- effect on fEPSPs ([1]; forskolin 0.1, 1, 10 μM): increased fEPSPs concentration‐dependently

Structure (SMILES): Oc1cc2c(cc1O)C(c1ccccc1)CNCC2 (stereo not drawn) [SKF38393]
- recovery in the cognitive performance (male CD‐1 mice; mice, SKF38393 4 mg·kg^−1 s.c., MK‐801 0.075 mg·kg^−1 s.c.): 67%
- recovery in the cognitive performance (male CD‐1 mice; mice, SKF38393 8 mg·kg^−1 s.c., MK‐801 0.075 mg·kg^−1 s.c.): 43%
- effect on MK‐801‐induced deficits in spontaneous alternation (male CD‐1 mice; mice, SKF38393 8 mg·kg^−1 s.c., P > 0.05 vs. MK‐801 and vehicle): ineffective
- time spent in the T‐maze vs. MK‐801/vehicle‐treated group (male CD‐1 mice; mice, SKF38393 2, 4, 8 mg·kg^−1 s.c.): did not change
- effect on MK‐801‐induced deficits in spontaneous alternation (male CD‐1 mice; mice, SKF38393 2 and 4 mg·kg^−1 s.c., P < 0.05 vs. MK‐801): improved
- maximal effect, recovery in the cognitive function (male CD‐1 mice; mice, SKF38393 s.c., MK‐801 0.075 mg·kg^−1): approximately 67%
- Correct latency (male Lister‐hooded rats; [2]): 0.79 ± 0.02 s
- Omissions (male Lister‐hooded rats; [2]): 11.24 ± 2.64 n
- Perseverative responses (male Lister‐hooded rats; [2]): 0.94 ± 0.26 n
- Premature responses (male Lister‐hooded rats; [2]): 3.17 ± 0.72%
- Reward latency (male Lister‐hooded rats; [2]): 1.24 ± 0.06 s
- Correct latency (male Lister‐hooded rats; [3]): 0.83 ± 0.03 s
- Omissions (male Lister‐hooded rats; [3]): 21.65 ± 2.98 n
- Perseverative responses (male Lister‐hooded rats; [3]): 1.06 ± 0.27 n
- Premature responses (male Lister‐hooded rats; [3]): 1.97 ± 0.69 %
- Reward latency (male Lister‐hooded rats; [3]): 1.27 ± 0.06 s
- enhancement of accuracy (male Lister‐hooded rats; high‐performing rats, SKF38393 3 or 6 mg·kg^−1 i.p., P > 0.05): but not high‐performing rats
- Correct latency (male Lister‐hooded rats; [4]): 0.77 ± 0.02 s
- Omissions (male Lister‐hooded rats; [4]): 10.61 ± 1.70 n
- Perseverative responses (male Lister‐hooded rats; [4]): 0.83 ± 0.26 n
- Premature responses (male Lister‐hooded rats; [4]): 3.06 ± 0.27 %
- Reward latency (male Lister‐hooded rats; [4]): 1.21 ± 0.04 s
- Correct latency (male Lister‐hooded rats; [5]): 0.85 ± 0.03 s
- Omissions (male Lister‐hooded rats; [5]): 17.74 ± 2.58 n
- Perseverative responses (male Lister‐hooded rats; [5]): 0.67 ± 0.20 n
- Premature responses (male Lister‐hooded rats; [5]): 2.15 ± 0.49 %
- Reward latency (male Lister‐hooded rats; [5]): 1.31 ± 0.06 s
- effect on synaptic transmission (fEPSP amplitude) ([1]; SKF38393): increased synaptic transmission

Structure (SMILES): C[C@]12N[C@H](Cc3ccccc31)c1ccccc12 [MK‐801]
- overall time spent to complete the T‐maze task vs. control group (male CD‐1 mice; mice, MK‐801 0.075 mg·kg^−1 s.c., Figure S1a (SKF38393 study)): reduced
- spontaneous alternation vs. vehicle‐injected mice (male CD‐1 mice; mice, MK‐801 0.075 mg·kg^−1 s.c., P < 0.05): significant reduction
- overall time spent to complete the T‐maze task vs. control group (male CD‐1 mice; mice, MK‐801 0.1 mg·kg^−1 s.c., Figure S1b (ITI‐214 study)): reduced
- reduction of spontaneous alternation vs. vehicle‐injected mice (male CD‐1 mice; mice, MK‐801 0.1 mg·kg^−1 s.c., P < 0.05): ~23%
